Assay outcomes: PubChem, Broad Institute
Xi reactivation: activators of inactive X chromosome reactivation, primary screen, imaging, XiGFP fibroblasts, GFP high-content imaging, set 2 | activation, % at 7.58 µM | 360,000 tested, 0.055% active | XiGFP mouse fibroblasts, % GFP-positive cells imaging, 3 d; cells co-treated with 5-aza-dC sensitizer; scaled so ellipticine positive control = 100% | AID 743238, 2013;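 active means mean normalized replicate activation at least 10% and every replicate at or above 10%; inconclusive means only one of the two criteria met; inactive means mean below 10% and not all replicates reach 10%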
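material = 68-5-11 XiGFP fibroblast line | medium = DMEM plus 5-aza-dC sensitizer | schedule = 3 days compound exposure | benchmarks = positive control ellipticine, 6 µM final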
CASP6 VEID inh: human caspase-6 inhibitors, primary screen, biochemical, VEID-R110 fluorescence, single point, set 2; P55212; purified caspase-6, Z-VEID-R110 cleavage fluorescence; inhibition, % at 12.5 µM; 350,000 tested, 0.53% active; AID 686996, 2013;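 active means mean inhibition across replicates at least about 35%, with every replicate also reaching that limit, limit read from the data; inconclusive means only one of the two criteria met; inactive means neither criterion met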
Target sequence (P55212 24-179 limits assumed): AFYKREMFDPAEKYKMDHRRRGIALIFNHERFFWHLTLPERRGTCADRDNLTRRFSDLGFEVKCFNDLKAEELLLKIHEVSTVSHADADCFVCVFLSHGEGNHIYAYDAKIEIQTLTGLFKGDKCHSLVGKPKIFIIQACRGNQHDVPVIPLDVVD
Target sequence (P55212 194-293 limits assumed): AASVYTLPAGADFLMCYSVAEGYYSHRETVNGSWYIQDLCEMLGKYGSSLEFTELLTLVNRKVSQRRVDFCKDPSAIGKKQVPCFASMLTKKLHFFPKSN
MITF TRPM1 HTS: activators of MITF-driven TRPM1 promoter reporter, primary screen, cell-based, SK-MEL-5, luciferase, single point. SK-MEL-5 TRPM1-promoter luciferase, 24 h; % of positive control, neutral wells = 0. activation, % at 12.5 µM. 300,000 tested, 0.75% active;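 active means mean activation of at least 80% with every replicate also reaching 80%; inconclusive means mean reaches 80% but some replicate falls short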
NSD2 inh: NSD2 histone methyltransferase inhibitors, primary screen, biochemical, AlphaScreen, single concentration, set 2; Histone-lysine N-methyltransferase NSD2 (Homo sapiens), O96028; 310,000 tested, 0.54% active; AID 743445, 2014; inhibition, % at 12.5 µM; NSD2 peptide methylation, 120 min; in the data active means inhibition above about 50%
Wnt bcat act: Wnt/beta-catenin pathway activators, primary screen, cell-based, plate reader, single point; Wnt/beta-catenin reporter cell assay, activator; activation, % at 9.35 µM; 300,000 tested, 1.2% active; AID 743398, 2014; in the data active means activation above about 30%, passing the limit was not always enough; inconclusive means no clear call, values can overlap the other calls
esBAF inh: Bmi1 luciferase reporter increase in mESCs, primary screen, esBAF inhibitor project, mouse ES cells, Bmi1 luciferase knock-in, single point | reporter increase, % at 12.5 µM | 350,000 tested, 2% active | AID 602393, 2012 | 24 h; 100% = twice the neutral-well signal; in the data active means activation above about 40%; inconclusive means no clear call, values can overlap the other calls;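 further: a rise in the Bmi1 reporter signal indicates esBAF inhibition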
Large screens that a line does not name were inactive; ! = a repeat was not active. In the library only some 3% were active in any assay of this set; here they are far more common.

CCN(CC)S(=O)(=O)c1cccc(C(=O)N/N=C(\C)c2cccs2)c1	MITF TRPM1 HTS 101, esBAF inh inconclusive
N/C(=N\OC(=O)COc1ccc(Br)cc1Cl)c1cccnc1	MITF TRPM1 HTS 111 (no result: NSD2 inh, esBAF inh)
COc1ccc(S(=O)(=O)N(C)C[C@@H]2Oc3ccc(NC(=O)NC(C)C)cc3C(=O)N([C@H](C)CO)C[C@@H]2C)cc1	none (no result: CASP6 VEID inh, MITF TRPM1 HTS, NSD2 inh, Wnt bcat act)
COc1ccccc1Nc1cc2cc(Br)ccc2c(=O)[nH]1	none (no result: CASP6 VEID inh, NSD2 inh)
C[C@H]1CN([C@@H](C)CO)C(=O)CCCn2cc(nn2)CO[C@@H]1CN(C)C(=O)CCC(F)(F)F	CASP6 VEID inh 45! (no result: MITF TRPM1 HTS, NSD2 inh)
C=CCSc1ncc(-c2ccccc2)cn1	Wnt bcat act inconclusive, esBAF inh 50
CCc1cc(C=NC2CCCCC2)c(O)s1	esBAF inh 51 (no result: Xi reactivation, CASP6 VEID inh, MITF TRPM1 HTS, Wnt bcat act)
CCN(CC)C(=O)c1cc(-c2ccc3c(c2)OCO3)on1	MITF TRPM1 HTS 103
Cc1ccc(C)c(N2CCN(C(=O)CCc3nc(-c4ccccc4Br)no3)CC2)c1	esBAF inh 43 (no result: NSD2 inh)
CO[C@@H]1CN(C)C(=O)c2cc(NC(=O)C3CC3)ccc2OC[C@H](C)N(Cc2cccnc2)C[C@H]1C	none (no result: MITF TRPM1 HTS, NSD2 inh, Wnt bcat act)
CCCNC(=O)N1CC2(C1)[C@@H](c1ccccc1)[C@@H](CO)N2CC1CCOCC1	none (no result: MITF TRPM1 HTS, NSD2 inh, Wnt bcat act, esBAF inh)
COCCNc1nc2cc(-c3ccccc3OC)sc2c(=O)n1C	none (no result: MITF TRPM1 HTS, Wnt bcat act)
Cc1nc(C(C)NC(=O)c2cc(COc3ccc(C)c(C)c3)on2)c(C)s1 (stereo not drawn)	esBAF inh 73.4
C/C(=N\NC(=O)c1ccc(O)cc1)c1cccc(NC(=O)c2ccc(Cl)cc2)c1	esBAF inh 52 (no result: MITF TRPM1 HTS)
CCCNC(=O)N1CC2(CCN(C(=O)c3cnccn3)CC2)c2c([nH]c3cc(OC)ccc23)[C@@H]1CO	none (no result: MITF TRPM1 HTS, NSD2 inh, Wnt bcat act, esBAF inh)
Cc1cc(C(=O)COc2ccccc2[N+](=O)[O-])c(C)n1C1CC1	Wnt bcat act inconclusive (no result: NSD2 inh, esBAF inh)
CCC(=O)Nc1ccc2c(c1)OC[C@@H](C)N(C(=O)Cc1cccnc1)C[C@@H](C)[C@@H](OC)CN(C)C2=O	none (no result: MITF TRPM1 HTS, NSD2 inh, Wnt bcat act)
O=C(OCc1cc(=O)n2ccsc2n1)c1ccc(O)cc1O	esBAF inh 54
C/C(=N\NC(=O)c1cccs1)c1ccc2c(c1)OCO2	none (no result: esBAF inh)
O=C(NN=C1CCCCCC1)c1ccc2c(c1)OCO2	esBAF inh 54
COc1ccc2c3c(n(C)c2c1)[C@@H](CO)N(C)CC31CCN(C(=O)c2cccnc2)CC1	none (no result: MITF TRPM1 HTS, NSD2 inh, Wnt bcat act, esBAF inh)
CSc1ccc(/C=N/N2CCN(C)CC2)cc1	Wnt bcat act 32
O=C(Nc1ccc2ccccc2n1)C1CCCCC1	Wnt bcat act 48 (no result: MITF TRPM1 HTS)
CC1(C)C(=O)Nc2ccccc2N1C(=O)COC(=O)c1ccc([N+](=O)[O-])o1	CASP6 VEID inh 47.2
CCS(=O)(=O)N1CC2(CN(Cc3ccccc3OC)[C@@H](CO)c3c2c2ccc(OC)cc2n3C)C1	none (no result: CASP6 VEID inh, MITF TRPM1 HTS, NSD2 inh, Wnt bcat act, esBAF inh)
C[C@@H]1CN([C@H](C)CO)C(=O)c2cc(NC(=O)NC3CCCCC3)ccc2O[C@@H](C)CCCCO[C@@H]1CN(C)S(=O)(=O)c1ccc(F)cc1	none (no result: MITF TRPM1 HTS, NSD2 inh, Wnt bcat act)
CCCNC(=O)C[C@@H]1CC[C@H]2[C@@H](COC[C@@H](O)CN2C(=O)c2ccccn2)O1	none (no result: MITF TRPM1 HTS, NSD2 inh, Wnt bcat act)
CC(C)CC#Cc1ccc([C@@H]2[C@@H](CO)N3C(=O)CN(S(C)(=O)=O)C[C@@H]23)cc1	none (no result: CASP6 VEID inh, MITF TRPM1 HTS, NSD2 inh, Wnt bcat act, esBAF inh)
COc1cccc(-c2csc(NC(=O)C3CC3)n2)c1	MITF TRPM1 HTS 119.5, Wnt bcat act inconclusive, esBAF inh 61.1 (no result: NSD2 inh)
CCC(=O)Nc1ccc2c(c1)C(=O)N(C)C[C@H](OC)[C@H](C)CN(CCc1ccccc1)[C@@H](C)CO2	none (no result: MITF TRPM1 HTS, NSD2 inh, Wnt bcat act)
COc1cc(/C=N/O)ccc1OCc1ccccc1Cl	MITF TRPM1 HTS 96
Nc1nc(N)nc(-c2cccc(Br)c2)n1	Wnt bcat act 36
Nc1c(N)c2ccccc2oc1=O	none (no result: Xi reactivation, CASP6 VEID inh, Wnt bcat act)
CC1Cc2ccccc2N1C(=O)c1ccc(Br)o1 (stereo not drawn)	esBAF inh 91.5 (no result: MITF TRPM1 HTS)
O=C(Cc1ccccc1)Nc1ccc(N2CCCCC2)cc1	Wnt bcat act 59
COCCNC(=O)C[C@@H]1CC[C@H]2[C@H](COc3ccc(NC(C)=O)cc3C(=O)N2C)O1	none (no result: CASP6 VEID inh, MITF TRPM1 HTS, NSD2 inh, Wnt bcat act)
